{"source": "paper PMC3569657", "about": "(EMBO Molecular Medicine, 2012)", "key": {"[1]": {"biological_target": "purified recombinant human I2PP2A/SET (Homo sapiens, UniProt Q01105)", "sequence (Q01105 1-277 isoform Q01105-2)": "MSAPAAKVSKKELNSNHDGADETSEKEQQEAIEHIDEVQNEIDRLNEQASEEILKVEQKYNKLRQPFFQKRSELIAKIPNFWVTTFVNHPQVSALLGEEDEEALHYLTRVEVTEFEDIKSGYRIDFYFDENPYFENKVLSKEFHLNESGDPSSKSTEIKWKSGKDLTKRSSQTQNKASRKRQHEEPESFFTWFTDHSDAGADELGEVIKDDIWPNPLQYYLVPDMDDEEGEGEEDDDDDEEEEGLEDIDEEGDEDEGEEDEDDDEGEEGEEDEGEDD", "test": "SPR binding of purified human I2PP2A/SET to lipid vesicles", "summary_of_the_method": "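SPR at 25°C. Sensor chip coated with vesicles of POPC:POPE:x (75:20:5, x = C18-ceramide or test compound) to about 6200 RU, against a POPC:POPE (80:20) control surface, and stabilised with 50 mM NaOH. Protein (I2PP2A/SET, or p47phox-PX control protein) in 20 mM HEPES pH 7.4, 0.16 M KCl was flowed at 5 µl/min. Triplicate sensorgrams per lipid were fitted individually for ka and kd, giving Kd = kd/ka.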"}, "[2]": {"biological_target": "I2PP2A/SET (Homo sapiens, UniProt Q01105)", "sequence (Q01105 1-277 isoform Q01105-2)": "as above", "type": "binding", "conditions": "unlabeled competitor 10 µM; purified I2PP2A/SET", "summary_of_the_method": "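Recombinant human I2PP2A/SET (His-tag vector), 1–2 µg, incubated with biotin alone or biotin-labelled test compound (1, 5 or 10 µM). Competition runs added unlabelled ceramide or the parent or phosphorylated compound, 10 µM each. Bound protein was captured by streptavidin/avidin column pull-down, and eluates were run on SDS–PAGE and immunoblotted with anti-I2PP2A/SET.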"}, "[3]": {"biological_target": "WT-I2PP2A/SET-GFP (Homo sapiens, UniProt Q01105)", "sequence (Q01105 1-277 isoform Q01105-2)": "as above", "test": "anti-GFP pull-down from A549 cells, protein-bound endogenous lipids by LC/MS/MS", "type": "binding", "conditions": "compared to the K209D-I2PP2A/SET (so in the source)"}, "[4]": {"biological_target": "Y122C-I2PP2A/SET-GFP (Homo sapiens, UniProt Q01105, Y135C)", "sequence (Q01105 1-277 isoform Q01105-2 Y122C)": "as the sequence (Q01105 1-277 isoform Q01105-2) above, with Y122C counted along it", "test": "anti-GFP pull-down from A549 cells, protein-bound endogenous lipids by LC/MS/MS", "type": "binding", "conditions": "compared to vector-transfected controls"}, "[5]": {"system": "serum LDH", "test": "Total LDH released in serum of xenograft-bearing mice", "type": "in vivo, SCID mice", "conditions": "mice bearing A549/sh-control xenografts, 3 mg/kg/day oral", "summary_of_the_method": "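Balb/c SCID mice bearing A549/sh-control, sh-I2PP2A/SET or reconstituted WT-I2PP2A/SET xenografts were dosed by daily oral gavage at 3 mg/kg for 18 days, with untreated mice as controls. Total serum LDH was measured by an external analytical lab.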"}, "[6]": {"system": "A549-xenograft-derived tumours", "test": "A549-xenograft-derived tumour growth in SCID mice", "type": "in vivo, Balb/c SCID mice", "summary_of_the_method": "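A549 cells, or A549 lines with control shRNA, I2PP2A/SET shRNA or shRNA plus WT-I2PP2A/SET re-expression, grown as flank xenografts in Balb/c SCID mice. Test compound was given by oral gavage at 3 mg/kg/day against vehicle-treated controls: 15 days (n = 12) for parental xenografts, 18 days for the shRNA lines. Tumour volume change was computed relative to untreated sh-control mice at Day 18. Tumours were also examined by electron microscopy for mitochondrial damage and cytoplasmic swelling.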"}, "[7]": {"system": "P-PP2A (Y307), c-Myc, hTERT mRNA", "test": "PP2A signalling markers in A549-xenograft tumours", "type": "in vivo, SCID mice", "conditions": "3 mg/kg/day oral"}, "[8]": {"system": "RIPK1−/− MEFs", "test": "Cell death in RIPK1−/− versus RIPK1+/+ MEFs", "type": "cell-based, mouse", "conditions": "FTY720 15 µM, RIPK1−/− compared to RIPK1+/+ MEFs"}, "[9]": {"test": "FTY720 and P-FTY720 in serum and tumours of LLC-allograft mice by LC/MS/MS", "type": "in vivo, mouse", "conditions": "oral FTY720 10 mg/kg", "summary_of_the_method": "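Lewis lung adenocarcinoma allografts were grown in flanks of WT and SK-2−/− mice. Animals received oral test compound at 10 mg/kg. Parent compound and its phosphorylated form were quantified by LC/MS/MS in the tumours.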"}, "[10]": {"system": "WT MEFs", "test": "MTT growth assay", "type": "cell-based", "conditions": "Mus musculus"}, "[11]": {"system": "Lewis lung adenocarcinoma cell (LLC)-derived allografts", "test": "Lewis lung adenocarcinoma allograft growth in WT and SK-2−/− mice", "type": "in vivo, mouse", "conditions": "10 mg/kg/day oral, vs controls", "summary_of_the_method": "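Lewis lung adenocarcinoma cells were implanted in flanks of WT (C57BL/6 background) and SK-2−/− mice. Animals were treated with oral test compound at 10 mg/kg or served as controls. Results are given as % change in tumour volume for each genotype against its controls at Day 13.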"}, "[12]": {"test": "FTY720 and P-FTY720 in tumour and serum of A549-xenograft mice by LC/MS/MS", "type": "in vivo, SCID mice", "conditions": "mice treated with oral FTY720 3 mg/kg/day"}, "[13]": {"system": "A549 cells", "test": "Cell death by LDH release", "type": "cell-based, human", "summary_of_the_method": "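A549 cells were exposed to 20 µM test compound or vehicle for 24 h, and cell death was read as LDH released into the medium. Variants included pre-treatment with okadaic acid (10 nM), Z-VAD or necrostatin, and PP2A siRNA knockdown against scrambled siRNA (knockdown checked by Western blot). Another variant used HA-tagged PP2A overexpression, confirmed by Western blot, compared with controls.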"}, "[14]": {"system": "H157 (K-Ras mutant) human lung cancer cells", "test": "Cell death by LDH release", "type": "cell-based", "conditions": "FTY720 20 µM", "summary_of_the_method": "(§1)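 Cell death was assessed in human lung cancer lines H157 (K-Ras mutant) and H827 (EGFR mutant) after exposure to test compound. Conditions compared with controls: RIPK1 inhibition by necrostatin, PP2A inhibition by okadaic acid, and siRNA knockdown of RIPK1 or PP2Ac.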"}, "[15]": {"system": "c-Myc-V5", "test": "Ectopically expressed c-Myc-V5 in MEFs by Western blotting", "type": "cell-based, mouse", "summary_of_the_method": "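V5-tagged c-Myc was ectopically expressed in WT, SK-1−/− and SK-2−/− mouse embryonic fibroblasts. Cells were exposed to test compound, and c-Myc was detected by Western blotting with actin as loading control. Relative c-Myc levels were derived from band quantification.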"}, "[16]": {"system": "c-Myc", "test": "c-Myc expression in A549 cells by Western blotting", "type": "cell-based, human", "conditions": "compared to controls", "summary_of_the_method": "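A549 cells were treated with test compound or its phosphorylated form alongside controls. c-Myc was detected by Western blotting with actin as loading control, and relative c-Myc levels were derived from band quantification.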"}, "[17]": {"system": "MEFs obtained from caspase3/7−/− DKO, Bax/Bak−/− DKO or ATG5−/− KO mice", "test": "MTT growth assay in knockout MEFs", "type": "cell-based, mouse", "conditions": "various concentrations"}, "[18]": {"system": "SK1−/− MEFs", "test": "MTT growth assay", "type": "cell-based", "conditions": "Mus musculus"}, "[19]": {"system": "SK2−/− MEFs", "test": "MTT growth assay", "type": "cell-based", "conditions": "Mus musculus"}, "[20]": {"system": "A549 cells", "test": "Annexin V/7-AAD flow cytometry", "type": "cell-based, human", "conditions": "compared to controls"}, "[21]": {"system": "PP2A", "test": "PP2A activity assay on A549 cell extracts", "type": "cell-based, human", "conditions": "10 µM FTY720, compared to vehicle-treated controls", "summary_of_the_method": "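PP2A phosphatase activity was measured in extracts of A549, A549/shI2PP2A and A549/shI2PP2A re-expressing WT-I2PP2A/SET (about 60% reconstitution). Cells were grown with or without 10 µM test compound. In a related set, PP2A siRNA knockdown in A549 cells was compared with scrambled-siRNA controls.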"}, "[22]": {"system": "H827 (EGFR mutant) human lung cancer cells", "test": "Cell death by LDH release", "type": "cell-based", "conditions": "FTY720 20 µM", "summary_of_the_method": "as §1"}}, "note": "Values joined by “and” are separate entries in the source; they are usually repeats but may differ in a detail not shown here. Identical values can stand only once. Like-named read-outs stand apart in the source and are kept apart here."}
{"smiles": "CCCCCCCCCCCCC/C=C/[C@@H](O)[C@H](CO)NC(=O)CCCCCCCCCCCCCCCCC", "note": "[C18-ceramide]", "values": [{"measurement": "Kd", "setting": "[1]; read-out: Protein Kd, liposomes POPC:POPE:x (75:20:5), control POPC:POPE (80:20), 1 µM I2PP2A, 20 mM HEPES pH 7.4, 160 mM KCl", "result": "~11 nM and 11 nM"}, {"measurement": "competition with B-FTY720-I2PP2A/SET binding", "setting": "[2]", "result": "competed significantly"}]}
{"smiles": "CCCCCCCCCCCCC/C=C/[C@@H](O)[C@H](CO)NC(=O)CCCCCCCCCCCCCCCCCCC", "note": "[C20]", "values": [{"measurement": "binding of WT-I2PP2A/SET to ceramide, fold", "setting": "[3]", "result": 1.9, "unit": "fold"}]}
{"smiles": "CCCCCCCCCCCCC/C=C/[C@@H](O)[C@H](CO)NC(=O)CCCCCCCCCCCCCCCCCCCCC", "note": "[C22]", "values": [{"measurement": "binding of WT-I2PP2A/SET to ceramide, fold", "setting": "[3]", "result": 2.6, "unit": "fold"}]}
{"smiles": "CCCCCCCCCCCCC/C=C/[C@@H](O)[C@H](CO)NC(=O)CCCCCCCCCCCCCCCCCCCCCCC", "note": "[C24]", "values": [{"measurement": "binding of WT-I2PP2A/SET to ceramide, fold", "setting": "[3]", "result": 2.1, "unit": "fold"}]}
{"smiles": "CCCCCCCCCCCCC/C=C/[C@@H](O)[C@H](CO)NC(=O)CCCCCCCCCCCCCCCCCCCCCCCCC", "note": "[C26]", "values": [{"measurement": "binding of WT-I2PP2A/SET to ceramide, fold", "setting": "[3]", "result": 2.5, "unit": "fold"}, {"measurement": "increased binding of Y122C-I2PP2A/SET to ceramide, fold", "setting": "[4]", "result": "~2.4", "unit": "fold"}]}
{"smiles": "CCCCCCCCc1ccc(CCC(N)(CO)CO)cc1", "note": "[FTY720, 2-amino-2-[2-(4-octylphenyl)ethyl]propane-1,3-diol]", "values": [{"measurement": "serum LDH", "setting": "[5]", "result": "increased serum LDH"}, {"measurement": "Kd", "setting": "[1]; Protein Kd, liposomes POPC:POPE:x (75:20:5), control POPC:POPE (80:20), 1 µM I2PP2A, 20 mM HEPES pH 7.4, 160 mM KCl", "result": "~11 nM and 11 nM"}, {"measurement": "tumour suppression in A549/sh-I2PP2A/SET xenografts expressing WT-I2PP2A/SET", "setting": "[6]; 3 mg/kg/day oral", "result": "restored tumour suppressor effects"}, {"measurement": "tumour suppression in response to I2PP2A/SET knockdown (A549/sh-I2PP2A/SET xenografts)", "setting": "[6]; 3 mg/kg/day oral", "result": "no additional effects"}, {"measurement": "growth of A549-xenograft-derived tumours", "setting": "[6]; 3 mg/kg/day oral for 15 days, n = 12, p < 0.05 vs controls", "result": "inhibited the growth"}, {"measurement": "inhibition of growth of A549/control-derived xenografts", "setting": "[6]; 3 mg/kg/day oral, 18 days, vs vehicle-treated controls", "result": "~80", "unit": "%"}, {"measurement": "tumours with damaged/swollen mitochondria (TEM)", "setting": "[6]; oral FTY720, n = 20", "result": "~40", "unit": "%"}, {"measurement": "c-Myc and hTERT mRNA in tumours", "setting": "[7]; IHC or Western blotting, Q-PCR", "result": "decreased"}, {"measurement": "inactive P-PP2A (Y307) in tumours", "setting": "[7]; IHC, without affecting total PP2A", "result": "decreased"}, {"measurement": "cell death on genetic loss of RIPK1", "setting": "[8]", "result": "almost completely abrogated cell death"}, {"measurement": "accumulation in tumours grown in WT and SK-2−/− mice", "setting": "[9]", "result": "comparable"}, {"measurement": "IC50", "setting": "[10]", "result": "~10000", "unit": "nM"}, {"measurement": "inhibition of tumour growth", "setting": "[11]; SK-2−/− mice", "result": "~47", "unit": "%"}, {"measurement": "inhibition of tumour growth", "setting": "[11]; WT mice", "result": "~60", "unit": "%"}, {"measurement": "accumulation in A549-xenograft-derived tumours", "setting": "[12]", "result": 0.2, "unit": "pmol/nmol Pi"}, {"measurement": "accumulation in serum", "setting": "[12]", "result": "~100", "unit": "pmol/mL"}, {"measurement": "cell death", "setting": "[13]; 20 µM, 24 h, LDH release", "result": "significantly induced cell death"}, {"measurement": "increase of FTY720-mediated cell death on overexpression of PP2A-HA", "setting": "[13]; compared to controls", "result": "~40", "unit": "%"}, {"measurement": "PP2A-dependent necroptosis", "setting": "[14]", "result": "detected"}, {"measurement": "competition with B-FTY720-I2PP2A/SET binding", "setting": "[2]", "result": "competed significantly"}, {"measurement": "reduced c-Myc expression", "setting": "[15]; SK-1−/− MEFs", "result": 70, "unit": "%"}, {"measurement": "reduced c-Myc expression", "setting": "[15]; SK-2−/− MEFs", "result": 55, "unit": "%"}, {"measurement": "reduced c-Myc expression", "setting": "[15]; WT MEFs", "result": 80, "unit": "%"}, {"measurement": "c-Myc levels", "setting": "[16]", "result": "decreased c-Myc levels"}, {"measurement": "effect of genetic loss of caspases3/7, Bax/Bak or ATG5 on FTY720-induced cell death", "setting": "[17]", "result": "no protective effect"}, {"measurement": "IC50", "setting": "[18]", "result": "~10000", "unit": "nM"}, {"measurement": "IC50", "setting": "[19]", "result": "~10000", "unit": "nM"}, {"measurement": "Annexin V/7-AAD positive cell populations", "setting": "[20]", "result": "increased"}, {"measurement": "PP2A activity", "setting": "[21]", "result": "enhanced PP2A activity"}, {"measurement": "PP2A-dependent necroptosis", "setting": "[22]", "result": "detected"}]}
